NR2E3 ag-1: agonists of human nuclear receptor NR2E3. Q9Y5X4. GST-NR2E3/biotin-RetCOR TR-FRET, 1536-well. inhibition of corepressor binding, % at 4.78 µM. 320,000 compounds, 0.12% hits. AID 2300;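 active = percent inhibition above the cutoff of mean plus 3 SD of all tested compounds, set per screening campaign, cut at about 20% in these data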
Target sequence (Q9Y5X4 whole entry, looked up): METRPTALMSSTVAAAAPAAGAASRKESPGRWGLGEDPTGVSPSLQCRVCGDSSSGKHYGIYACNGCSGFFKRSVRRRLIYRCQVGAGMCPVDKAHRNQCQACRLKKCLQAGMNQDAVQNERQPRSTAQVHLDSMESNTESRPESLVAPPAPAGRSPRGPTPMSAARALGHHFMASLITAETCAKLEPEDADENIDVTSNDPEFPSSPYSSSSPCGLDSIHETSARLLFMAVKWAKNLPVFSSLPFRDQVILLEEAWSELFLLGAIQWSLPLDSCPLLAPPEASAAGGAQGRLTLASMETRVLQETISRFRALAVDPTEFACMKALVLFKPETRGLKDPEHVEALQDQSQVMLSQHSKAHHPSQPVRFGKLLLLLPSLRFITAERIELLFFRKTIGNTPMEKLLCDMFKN
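Material: NR2E3–RetCOR corepressor complex / Incubation: Compound–protein incubation for 5 h at 4 °C / Dosing: compound at 4.8 µM, single dose / Detection: time-resolved FRET / Benchmarks: high control biotin, low control 0.6% DMSO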
T cell HTS: T cell immune modulators affecting CD8 T cell-vesicle binding; 2C CD8+ T cell-vesicle binding, flow cytometry; hits give low values; response (vesicle binding), % at 7 µM; 330,000 compounds, 0.068% hits; AID 2052;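 active = response, share of CD8 T cells binding vesicles, and their 90th percentile fluorescence all below set limits, cut at about 80% in these data, passing the limit was not always enough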;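 also: values below 100% mean blocked vesicle binding to the CD8+ T cells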
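Read-out – percent CD8+ FL2 mean versus row control · System – murine 2C transgenic CD8+ T lymphocytes · Times – 1.5 h cell–vesicle binding at 37 °C, then 20 min icy labelling · Control set – naked vesicles low, QL9 vesicles with vehicle high · Detection – cytometric PE anti-B7-1 and Alexa647 anti-CD8 signals after 1% paraformaldehyde fixation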
FXN GAA850 act: frataxin GAA850 promoter activation | AID 540364 | HEK293 lucGAA850 FXN promoter luciferase reporter, 24 h; percent of 10 µM SAHA response | activation, % at 6 µM | 360,000 compounds, 0.56% hits;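 active = activation above the average of all compounds screened plus 3 SD, cutoff fixed separately per campaign, cut at about 7.5% in these data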
Myeloid diff MLP: promotes myeloid progenitor differentiation | ER-HoxA9 myeloid progenitors, lysozyme-GFP differentiation, flow cytometry | calls only at 10 µM | 360,000 compounds, 1% hits | AID 624256;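 active = normalized GFP-positive differentiation at or above the plate's own cutoff, the solvent-only control mean plus 3 SD; inconclusive = no clear call, values can overlap the other calls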;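 also: cells exposed to compound for four days before flow analysis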
NR2E3 ag-2: activates human NR2E3 receptor. AID 602229. inhibition of corepressor binding, % at 3.98 µM. CHO-S Gal4-NCOR/VP16-NR2E3 two-hybrid, luciferase. Q9Y5X4. 360,000 compounds, 0.35% hits;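 active = inhibition above the mean of all tested compounds plus 3 SD, cut at about 70% in these data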;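 also: higher means lower luciferase signal from less NR2E3 corepressor binding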
Of the large screens only hits and unclear results are named; the others gave an inactive call. The list is not random: actives were taken first. Their share in the collection is about 2%.

COCC(=O)NCCc1ccc(S(N)(=O)=O)cc1	Myeloid diff MLP active
CCOC(=O)C(=C1Nc2ccccc2N1)n1c(-c2cccnc2)nc2ccccc21	none (no result: NR2E3 ag-1, T cell HTS, FXN GAA850 act)
COc1ccc(C(=O)/C=C/c2ccc(OC)c(Cn3nnc4ccccc43)c2)cc1	Myeloid diff MLP active
CCN(C(=O)CN1C(=O)NC2(CCCC2)C1=O)c1nc2c(C)cccc2s1	none (no result: NR2E3 ag-1, T cell HTS)
O=C(Nc1nnc(Cc2c[nH]c3ccccc23)s1)c1ccc(Cl)cc1Cl	Myeloid diff MLP active
Cc1cc(C)nc(SC2=CS(=O)(=O)c3ccccc32)n1	Myeloid diff MLP active
CCN(CC)S(=O)(=O)c1ccc(N2Cc3ccccc3C2=N)cc1	Myeloid diff MLP active
CC(C)C(=O)NC(=S)/C=C1/N(C)c2ccccc2C1(C)C	Myeloid diff MLP active
CCC(c1nc2ccccc2[nH]1)n1c(=O)c(-c2ccccc2)nc2ccccc21 (stereo not given)	none (no result: NR2E3 ag-1, T cell HTS, FXN GAA850 act, NR2E3 ag-2)
O=C1/C(=C\c2ccc(O)c(O)c2)SC(=S)N1Cc1ccccc1	Myeloid diff MLP active (no result: NR2E3 ag-1)
O=C(Oc1ccc(Cl)c(Cl)c1)C1=CC=CN2CCS(=O)(=O)N=C12	none (no result: NR2E3 ag-1)
O=C(O)CC1(CC(=O)Nc2ccccc2N2CCOCC2)CCCC1	none
COCCNc1nc(NCc2ccc(NC(C)=O)cc2)c2sc(-c3ccccc3)cc2n1	Myeloid diff MLP inconclusive (no result: NR2E3 ag-1, T cell HTS)
Cn1nnnc1Sc1ncnc2scc(-c3cccc4c3sc3ccccc34)c12	Myeloid diff MLP active (no result: NR2E3 ag-1)
Cc1ccc(NC(=O)N2CCC(NC(=O)c3ccco3)CC2)cc1	Myeloid diff MLP active
COc1ccc2c(c1)OC[C@H]1[C@H]2N2C(=O)CN(CC3CCCO3)C(=O)[C@@]2(C)[C@H]1c1ccccc1 (stereo not given in full)	none
CN1CCc2c(sc3c2C(=O)NC(c2ccc(-c4ccc(Cl)cc4)o2)N3)C1 (stereo not given)	Myeloid diff MLP active
COc1ccc(N2CCN(C3CCCN(Cc4ccc(F)cc4Cl)C3)CC2)cc1 (stereo not given)	Myeloid diff MLP active
CC(SCc1ccccc1)C(=O)Nc1ccc(F)cc1 (stereo not given)	none
NC(=O)c1cccc(-c2ccnc3c2CC(C(=O)NCc2ccccc2)O3)c1 (stereo not given)	none (no result: NR2E3 ag-1, T cell HTS, Myeloid diff MLP)
C=CCn1c(=O)/c(=C2/SC(C)=C(C)N2CC)s/c1=C1/C(=O)N(CC)C(=S)N1c1ccccc1	Myeloid diff MLP active
Nc1c(C(=O)Nc2nc3ccccc3s2)sc2nc(-c3cccs3)ccc12	Myeloid diff MLP active
O=[N+]([O-])c1cccc(NC(=S)Nc2nc(-c3ccc(Cl)cc3Cl)cs2)c1	none (no result: FXN GAA850 act, Myeloid diff MLP, NR2E3 ag-2)
O=C(Oc1c(CN2CCOCC2)cc(Cl)c2cccnc12)c1ccc(F)cc1	Myeloid diff MLP active
Cc1ccc(O)c(C=Nc2cc(C)ccc2O)c1	Myeloid diff MLP active
CCCn1c(NC(=O)CN2C(=O)NC3(CCCC3)C2=O)nc2ccccc21	none
Cc1ccc(-n2nc3ccc(N)cc3n2)cc1Cl	none
O=C1c2cccc3cccc(c23)C(=O)N1CCN1CCN(CC(O)COCc2ccc(Cl)cc2)CC1 (stereo not given)	none
COC(=O)[C@H]1[C@@H](C)N(Cc2ccccc2)C(=O)N[C@H]1c1cccc(C(F)(F)F)c1	Myeloid diff MLP active
Cc1cccn2c(=O)nc(SCC(=O)c3ccccc3)nc12	none
O=C1CC(C(=O)O)C(c2ccccc2)c2ccccc21 (stereo not given)	none (no result: NR2E3 ag-1, T cell HTS)
COc1cc2c(cc1OC)-c1cc(Nc3ccccc3C)nc(=O)n1CC2	none
Cc1ccc(O)c(C(=O)c2cc(C#N)c(=O)n(-c3c(C)n(C)n(-c4ccccc4)c3=O)c2)c1	Myeloid diff MLP active
CC(C)OC(=O)CC12CN3CN(C1)CC(CC(=O)OC(C)C)(C3)C2=O	none
Cc1ccc(NS(=O)(=O)c2ccc(C(=O)N3CCCN(C)CC3)cc2)cc1	none
CCOC(=O)CC12CN3CN(C1)CC(CC(=O)OCC)(C3)C2=O	Myeloid diff MLP active
COc1cc2c(cc1OC)-c1cc(NC3CC3)nc(=O)n1CC2	none
